Measured values gathered from unrelated publications.
Target: Serine/threonine-protein kinase LATS1 (LATS1, Homo sapiens, UniProt O95835)
One construct used (O95835 1-1130): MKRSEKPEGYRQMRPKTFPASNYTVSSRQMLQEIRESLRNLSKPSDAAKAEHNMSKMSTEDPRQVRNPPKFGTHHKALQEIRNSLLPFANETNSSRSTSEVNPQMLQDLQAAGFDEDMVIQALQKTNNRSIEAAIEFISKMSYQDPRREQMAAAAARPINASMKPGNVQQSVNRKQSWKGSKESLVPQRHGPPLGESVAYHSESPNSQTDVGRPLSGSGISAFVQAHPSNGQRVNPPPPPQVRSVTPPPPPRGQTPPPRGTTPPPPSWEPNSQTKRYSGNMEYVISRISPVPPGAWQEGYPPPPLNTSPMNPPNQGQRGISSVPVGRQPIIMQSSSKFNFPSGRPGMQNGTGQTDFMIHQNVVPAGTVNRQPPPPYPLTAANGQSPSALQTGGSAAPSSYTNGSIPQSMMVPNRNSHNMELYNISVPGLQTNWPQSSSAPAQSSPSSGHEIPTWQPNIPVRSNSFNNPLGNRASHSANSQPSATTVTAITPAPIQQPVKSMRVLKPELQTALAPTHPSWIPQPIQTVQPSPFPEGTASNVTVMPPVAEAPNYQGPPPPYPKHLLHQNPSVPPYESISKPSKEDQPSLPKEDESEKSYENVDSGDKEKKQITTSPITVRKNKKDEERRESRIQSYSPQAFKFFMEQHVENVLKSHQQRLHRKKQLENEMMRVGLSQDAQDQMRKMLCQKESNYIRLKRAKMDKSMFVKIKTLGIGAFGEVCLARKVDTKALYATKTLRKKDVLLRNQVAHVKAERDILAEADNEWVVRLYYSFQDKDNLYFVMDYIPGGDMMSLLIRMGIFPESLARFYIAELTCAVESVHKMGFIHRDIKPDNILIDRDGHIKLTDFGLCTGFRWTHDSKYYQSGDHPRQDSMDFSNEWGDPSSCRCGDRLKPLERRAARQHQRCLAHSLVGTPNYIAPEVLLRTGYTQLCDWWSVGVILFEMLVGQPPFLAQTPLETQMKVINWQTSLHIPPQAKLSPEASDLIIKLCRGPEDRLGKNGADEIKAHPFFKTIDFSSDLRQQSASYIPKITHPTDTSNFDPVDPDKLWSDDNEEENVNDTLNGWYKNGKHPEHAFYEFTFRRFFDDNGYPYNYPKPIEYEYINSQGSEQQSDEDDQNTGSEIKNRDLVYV

| SMILES | read-out | mode | method | concentration | endpoint | value |
| --- | --- | --- | --- | --- | --- | --- |
| Nc1ncnc2occ(-c3ccc(NC(=O)Nc4cc(C(F)(F)F)ccc4F)cc3)c12 | cell-free assay | inhibitor |  | 20 µM | remaining signal | 33% |
| Cc1sc(C(=O)NC2COC2)cc1-n1cc(NC(=O)Nc2c(F)cccc2Cl)cn1 | enzyme activity | inhibitor |  | 10 µM | remaining activity | 97.2% |
| Cc1ccc(C(=O)Nc2ccc(CN3CCN(C)CC3)c(C(F)(F)F)c2)cc1C#Cc1cnc2cccnn12 | enzyme activity | inhibitor |  | 23.5 nM | remaining activity | 93% |
| CC1CCCN1c1nccc(-c2cnn3ncccc23)n1 (stereo not shown) | binding |  |  | 1 µM | remaining binding | 100% |
| COc1cc(-c2cc(-c3ccc(N4CCNCC4)cc3)cnc2C)cc(OC)c1OC | enzyme activity | inhibitor |  | 1 µM | inhibition | 7% |
| O=C(NC[C@@H]1[C@H]2CN(C(=O)OCc3cc(C(F)(F)F)cc(C(F)(F)F)c3)C[C@@H]12)c1ccc2[nH]nnc2c1 | cell-free assay |  | competition with immobilised ligand | 1 µM | remaining binding | 96% |
| CCCCNc1ncc2c(-c3ccc(F)cc3)nn(C[C@H]3CC[C@H](N)CC3)c2n1 | target engagement in cells | inhibitor | chemoproteomics | 20 mM | inhibition | 7.3% |
| Cn1cnc(Br)c1C1=CN(c2ncnc3[nH]cnc23)CCS1 | enzyme activity | inhibitor | radiometric | 50 nM | inhibition | 51.5% |
| CC(=O)N1CCC(c2ccc(C(=O)NC(=N)N)cc2C(F)(F)F)CC1 | cell-free assay |  | competition with immobilised ligand | 1 µM | remaining binding | 72% |
| CC(C)(O)[C@H]1CC[C@H](Nc2ccc3ncc(-c4cccc(C(F)(F)F)c4)n3n2)CC1 | enzyme activity | inhibitor |  | 1 µM | remaining activity | 96.1% |
| CN1CCN(c2cnc3c(C4CCN(C(=O)c5ccc(OC(F)(F)F)cc5N)CC4)ncnc3c2)CC1 | cell-free assay |  | competition with immobilised ligand | 1 µM | remaining binding | 81% |
| COc1cccc2c(NCc3ccccc3)nc(-n3c(N)nc4ccccc43)nc12 | target engagement in cells | inhibitor | chemoproteomics | 20 mM | inhibition | -30.5% |
| O=C(Nc1cnn(-c2csc(C(=O)NC3COC3)c2)c1)Nc1ccccc1Cl | enzyme activity | inhibitor |  | 5 µM | remaining activity | 106% |
